Assay [1] deals with Nucleic Acid. The assay is described as follows: Inhibition of the peptidoglycan synthesis in the absence of dipeptide bonding using UDP-MurNAc-pentapeptide. In kind it is nucleic-acid assay. The procedure, abridged:
(§1)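 Peptidoglycan synthesis run on filter plates with E. coli OV58 (pTA9) membranes, UDP-MurNAc-pentapeptide or UDP-MurNAc-tetrapeptide plus UDP-N-acetyl-[14C]-D-glucosamine as substrates; radiolabel incorporation into peptidoglycan measured. IC50 from at least six drug concentrations in duplicate, fitted by four-parameter logistic nonlinear regression.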

Assay [2] relates to Staphylococcus haemolyticus. Briefly: Antibacterial activity evaluated as minimum inhibitory concentration against 602 Staphylococcus haemolyticus. The arrangement: unit not given beside the values.
Assay [3] concerns Nucleic Acid. Briefly: Ratio UDP-MurNAc-tetrapeptide to UDP-MurNAc-Pentapeptide. It counts as nucleic-acid assay.
In assay [4] the test system is Enterococcus faecium. Briefly: Antibacterial activity evaluated as minimum inhibitory concentration against 569 Enterococcus faecium (GRE). In kind it is functional. The method, boiled down:
(§2)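 Broth microdilution in Mueller Hinton broth per NCCLS procedure; repeat results usually identical, always within 2-fold. GISA strains 3797 (HIP-5836 New Jersey) and 3798 (HIP-5827 Michigan); 533 S. epidermidis and 602 S. haemolyticus are clinical isolates; vancomycin-resistant enterococci have confirmed genotype.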

Assay [5] concerns Nucleic Acid. The assay is described as follows: Inhibition of the peptidoglycan synthesis in the absence of dipeptide bonding using UDP-MurNAc-tetrapeptide. It counts as nucleic-acid assay. The procedure, abridged:
as §1

In assay [6] the test system is Enterococcus faecalis. Briefly: Antibacterial activity evaluated as minimum inhibitory concentration against 560 Enterococcus faecalis (GRE). In kind it is functional. The method, boiled down: as §2
Assay [7] has as its system Staphylococcus epidermidis. Briefly: Antibacterial activity evaluated as minimum inhibitory concentration against 533 Staphylococcus epidermidis. It counts as functional. The method, boiled down: as §2
Assay [8] relates to Enterococcus faecalis. Briefly: Antibacterial activity evaluated as minimum inhibitory concentration against 559 Enterococcus faecalis (GSE). In kind it is functional. On the set-up: unit not given beside the values. The procedure, abridged: as §2
Assay [9] concerns Staphylococcus aureus. The assay is described as follows: Antibacterial activity evaluated as minimum inhibitory concentration against 3798 Staphylococcus aureus (GISA). In kind it is functional. On the set-up: unit not given beside the values. The procedure, abridged: as §2
The subject of assay [10] is Staphylococcus aureus. Briefly: Antibacterial activity evaluated as minimum inhibitory concentration against 3797 Staphylococcus aureus (GISA). It counts as functional. The arrangement: unit not given beside the values. The procedure, abridged: as §2
Assay [11] deals with Enterococcus faecium. The assay is described as follows: Antibacterial activity evaluated as minimum inhibitory concentration against 568 Enterococcus faecium (GSE). It counts as functional. The method, boiled down:
as §2

Where only a bound is given, the exact number is not on record here.

By IC50 is commonly meant the point on the concentration scale where inhibition reaches its midpoint. For `CCCCCCCCCCNC(=O)[C@H]1NC(=O)[C@H]2NC(=O)[C@H](NC(=O)[C@@H]3NC(=O)[C@H](CC(N)=O)NC(=O)[C@H](NC(=O)[C@@H](CC(C)C)NC)[C@H](O)c4ccc(c(Cl)c4)Oc4cc3cc(c4O[C@@H]3O[C@@H](CO)[C@H](O)[C@@H](O)[C@@H]3O[C@H]3C[C@@](C)(N)[C@@H](O)[C@@H](C)O3)Oc3cccc(c3)[C@H]2O[C@H]2C[C@@](C)(N)[C@@H](O)[C@@H](C)O2)c2ccc(O)c(c2)-c2c(O)cc(O)cc21`, the concentration for half-maximal inhibition (IC50) was determined as 1300 nM with Nucleic Acid [1] and 6400 nM in the assay on Nucleic Acid [5]. Also, the MIC in assay [2] turned out to be 0.13; in the assay on Enterococcus faecium [4] it was 2; in the assay on Enterococcus faecalis [6] it was 4; in assay [7], 0.13; in the assay on Enterococcus faecalis [8], 1; in the assay on Staphylococcus aureus [9], 4. Further, the MIC against Staphylococcus aureus [10] is listed as 4; in the assay on Enterococcus faecium [11] it was 0.5. The Ratio with Nucleic Acid [3] was 5.

Consider `C[C@H]1O[C@@H](O[C@@H]2[C@H](Oc3c4cc5cc3Oc3ccc(cc3Cl)[C@@H](O)[C@@H](N)C(=O)N[C@@H](CC(N)=O)C(=O)N[C@H]5C(=O)N[C@H]3C(=O)N[C@H](C(=O)N[C@H](C(=O)O)c5cc(O)cc(O)c5-c5cc3ccc5O)[C@H](O[C@H]3C[C@@](C)(N)[C@@H](O)[C@@H](C)O3)c3cccc(c3)O4)O[C@@H](CO)[C@H](O)[C@H]2O)C[C@@](C)(NCc2ccc(-c3ccc(Cl)cc3)cc2)[C@H]1O`, for which the IC50 is 7700 nM in the assay on Nucleic Acid [1] and 9200 nM in the assay with Nucleic Acid [5]. For the same molecule, the MIC in [2] stood at 4; against Enterococcus faecium [4] it was 8; in the assay with Enterococcus faecalis [6], 8; in assay [7], 4; in the assay on Enterococcus faecalis [8], 4; in the assay with Staphylococcus aureus [9] it was 8. Moreover, the MIC came out at 8 in the assay with Staphylococcus aureus [10] and 4 against Enterococcus faecium [11]. The Ratio with Nucleic Acid [3] came to 1.2.

Turning to `CCCCCCCCCCN[C@]1(C)C[C@H](O[C@@H]2[C@H](Oc3c4cc5cc3Oc3ccc(cc3Cl)[C@@H](O)[C@@H](NC(=O)[C@@H](CC(C)C)NC)C(=O)N[C@@H](CC(N)=O)C(=O)N[C@H]5C(=O)N[C@H]3C(=O)N[C@H](C(=O)N[C@H](C(=O)O)c5cc(O)cc(O)c5-c5cc3ccc5O)[C@H](O[C@H]3C[C@@](C)(N)[C@@H](O)[C@@H](C)O3)c3cccc(c3)O4)O[C@@H](CO)[C@H](O)[C@H]2O)O[C@H](C)[C@@H]1O`, the half-inhibitory concentration (IC50) in the assay on Nucleic Acid [1] turned out to be 1800 nM; in the assay with Nucleic Acid [5], 13300 nM. Besides, the MIC is given as 0.5 in [2]; 4 in the assay with Enterococcus faecium [4]; 8 against Enterococcus faecalis [6]; 0.5 in assay [7]; 0.5 against Enterococcus faecalis [8]; 4 with Staphylococcus aureus [9]. Besides, the MIC against Staphylococcus aureus [10] is 4; against Enterococcus faecium [11], 0.5. For the same molecule, the Ratio with Nucleic Acid [3] came to 7.3.

As for `CN[C@@H](CC(C)C)C(=O)N[C@H]1C(=O)N[C@@H](CC(N)=O)C(=O)N[C@H]2C(=O)N[C@H]3C(=O)N[C@H](C(=O)N[C@H](C(=O)O)c4cc(O)cc(O)c4-c4cc3ccc4O)[C@H](O[C@H]3C[C@@](C)(N)[C@@H](O)[C@@H](C)O3)c3cccc(c3)Oc3cc2cc(c3O[C@@H]2O[C@@H](CO)[C@H](O)[C@@H](O)[C@@H]2O[C@H]2C[C@@](C)(NCc3ccc(-c4ccc(Cl)cc4)cc3)[C@@H](O)[C@@H](C)O2)Oc2ccc(cc2Cl)[C@H]1O`, the IC50 in the assay on Nucleic Acid [1] worked out at 120 nM; in the assay on Nucleic Acid [5], 2700 nM. Also, the Ratio in the assay on Nucleic Acid [3] amounted to 23.

As for `CN[C@@H](CC(C)C)C(=O)N[C@H]1C(=O)N[C@@H](CC(N)=O)C(=O)N[C@H]2C(=O)N[C@H]3C(=O)N[C@H](C(=O)N[C@H](C(=O)O)c4cc(O)cc(O)c4-c4cc3ccc4O)[C@H](O[C@H]3C[C@@](C)(N)[C@@H](O)[C@@H](C)O3)c3cccc(c3)Oc3cc2cc(c3O[C@@H]2O[C@@H](CO)[C@H](O)[C@@H](O)[C@@H]2O[C@H]2C[C@@](C)(N)[C@@H](O)[C@@H](C)O2)Oc2ccc(cc2Cl)[C@H]1O`, the results for the concentration for half-maximal inhibition (IC50) with Nucleic Acid [1] and in the assay with Nucleic Acid [5] were 300 nM and more than 640000 nM, respectively. Besides, the Ratio with Nucleic Acid [3] is more than 2300.

Values taken from ChEMBL document CHEMBL1135893, “Synthesis and mode of action of hydrophobic derivatives of the glycopeptide antibiotic eremomycin and des-(N-methyl-D-leucyl)eremomycin against glycopeptide-sensitive and -resistant bacteria” (J Med Chem, 2002).
